Consider one compound from ChEMBL document CHEMBL1255483, “Intra- and extracellular activities of dicloxacillin against Staphylococcus aureus in vivo and in vitro” (Antimicrob Agents Chemother, 2010).

A short description of series [1]: AUC (24 hrs) in NMRI mouse at 30 mg/kg, sc. Type of series: ADME, organism-based. The arrangement: time < 24 hr, dose 30 mg/kg, route subcutaneous. The conditions noted are these: plasma. In short, it runs like this:
(§1)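 Single subcutaneous DCX doses given to NMRI mice. Blood was collected into EDTA tubes, and plasma drug was assayed by microbiological bioassay with S. lutea ATCC 9391 (detection limit 1.5 mg/liter, linear to 100 mg/liter). Values came from noncompartmental analysis. Terminal half-life was fitted monoexponentially to the last four time points. AUC24 combined the trapezoidal rule over mean points with exact integration of the fitted curve extrapolated to 24 h.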

The species entered for series [2] is Mus musculus. Briefly: Protein binding in NMRI mouse at 270 mg/l by ultrafiltration. Type of series: ADME, organism-based. The settings on record: in vivo. In short, it runs like this: (§2)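 Plasma binding was measured by ultrafiltration. EDTA blood from healthy mice, or from NMRI mice infected intraperitoneally for 6 h with E19977, was spiked with DCX at 10–400 mg/liter, with PBS controls. Samples were held 1 h at 37°C, then centrifuged through 30-kDa filters at 3,000 × g for 8 min at 37°C. Total and filtrate drug were measured by S. lutea bioassay.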

Series [3] relates to Staphylococcus aureus. Briefly: Bacteriostatic activity against Staphylococcus aureus E19977 infected in human THP-1 cells at 100 times MIC after 5 hrs. Type of series: functional, organism-based. In short, it runs like this: (§3)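 Human THP-1 macrophages were infected with opsonized S. aureus at 4 bacteria per macrophage for 45 min. Non-phagocytized bacteria were removed by washing and a brief incubation in PBS with gentamicin 50 mg/liter. Cells were then incubated up to 24 h with DCX over a wide range of extracellular concentrations. The read-out was Δlog CFU per mg cell protein versus time zero (n = 3), with sigmoidal fitting and Cstatic by interpolation.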

Series [4] can be described thus: Cmax in NMRI mouse at 30 mg/kg, sc. Set-up: dose 30 mg/kg, route subcutaneous. The conditions noted are these: in vivo. Type of series: ADME, organism-based. In short, it runs like this:
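Single subcutaneous dicloxacillin doses were given to NMRI mice. EDTA plasma was assayed by microbiological bioassay with S. lutea ATCC 9391 (detection limit 1.5 mg/liter, linear to 100 mg/liter, CV ~5%). Cmax was obtained by noncompartmental analysis.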

The test system of series [5] is Staphylococcus aureus. Briefly: Bactericidal activity against Staphylococcus aureus E19977 infected in human THP1 cells assessed as log reduction in bacterial count at 100 times MIC after 24 hrs by time-kill assay. The class given is functional, THP-1. In short, it runs like this:
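Intracellular model in THP-1 macrophages: opsonized S. aureus was added at 4 bacteria per macrophage for 45 min. Non-phagocytized bacteria were removed by washing and brief PBS incubation with gentamicin (50 mg/liter). Cells were then incubated up to 24 h with a wide range of extracellular dicloxacillin concentrations. Result is change in log₁₀ CFU per mg cell protein from time zero. n = 3.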

Series [6] in a line: Ratio of fAUC (24 hrs) in NMRI mouse at 240 mg/kg administered every 6 hrs to MIC for Staphylococcus aureus E19977. The class given is functional. In short, it runs like this: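 Modeled free AUC over 24 h divided by the MIC, not measured directly. Single subcutaneous DCX doses were given to NMRI mice, and plasma was assayed by S. lutea bioassay. Noncompartmental analysis used trapezoidal mean points plus a fitted monoexponential extrapolated to 24 h. Free fraction came from a square-root fit to plasma ultrafiltration binding (10–400 mg/liter spike, 1 h, 37°C). The MIC was measured by broth microdilution at pH 7.4.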

A further series concerns THP-1. Briefly: Cytotoxicity against human THP1 cells at 500 mg/L after 24 hrs by trypan blue exclusion method. Type of series: cell-based. The settings on record: thp-1, 24 h. In short, it runs like this:
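THP-1 macrophage viability was checked by trypan blue exclusion after 24 h of exposure to DCX at concentrations up to 500 mg/liter.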

The test system of series [7] is Staphylococcus aureus. Put plainly: Antimicrobial activity against Staphylococcus aureus E19977 by broth microdilution method at pH 5.4.
The test system of series [8] is Staphylococcus aureus. Briefly: Bactericidal activity against Staphylococcus aureus ATCC 25923 assessed as log reduction in bacterial count at MIC after 5 hrs by time-kill assay. Type of series: functional. In short, it runs like this: (§4)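 Broth time-kill: MSSA at 10⁶ CFU/ml exposed to a wide range of dicloxacillin concentrations. CFU counted after 5 and 24 h and expressed as change in log₁₀ CFU/ml from time zero. Multiples refer to the MIC by CLSI microdilution at pH 7.4. n = 3.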

For series [9], the system named is Staphylococcus aureus. Put plainly: Bacteriostatic activity against Staphylococcus aureus ATCC 25923 infected in human THP-1 cells after 24 hrs. Type of series: functional. In short, it runs like this:
as §3

The species named for series [10] is Mus musculus. Put plainly: Protein binding in NMRI mouse at 400 mg/l by ultrafiltration. The class given is ADME, organism-based. The conditions noted are these: in vivo. In short, it runs like this: as §2
Series [11] concerns Staphylococcus aureus. Briefly: Antimicrobial activity against Staphylococcus aureus ATCC 25923 by broth microdilution method at pH 7.4. A general note: In broth dilution the organism is exposed to a series of concentrations in liquid medium.
In series [12] the test system is Staphylococcus aureus. Briefly: Antimicrobial activity against Staphylococcus aureus ATCC 25923 infected in human THP-1 cells after 24 hrs. Type of series: functional, organism-based. The conditions noted are these: ATCC 25923, THP-1, 24 h. In short, it runs like this: as §3
For series [13], the system named is Staphylococcus aureus. Briefly: Bactericidal activity against Staphylococcus aureus E19977 assessed as log reduction in bacterial count at 10 times MIC after 5 hrs by time-kill assay. The class given is functional. In short, it runs like this:
as §4

The test system of series [14] is Staphylococcus aureus. Put plainly: Bacteriostatic activity against Staphylococcus aureus ATCC 25923 infected in human THP-1 cells at MIC after 5 hrs. The class given is functional, organism-based. In short, it runs like this: as §3
A short description of series [15]: Ratio of fCmax in NMRI mouse at 240 mg/kg administered every 6 hrs to MIC for Staphylococcus aureus E19977. The class given is functional. In short, it runs like this:
(§5)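 Free Cmax/MIC was modelled, not measured. Single-dose subcutaneous plasma curves from NMRI mice were projected to the multiple-dose regimens. Free fraction came from a square-root fit of unbound fraction versus total concentration. Binding was measured by ultrafiltration of mouse plasma spiked with 10–400 mg/liter and held 1 h at 37°C. MIC was for strain E19977.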

Series [16] in a line: Ratio of fCmax in NMRI mouse at 120 mg/kg administered every 6 hrs to MIC for Staphylococcus aureus E19977. Type of series: functional. In short, it runs like this:
as §5

Series [17] is filed under the species Mus musculus. Briefly: Protein binding in NMRI mouse infected with Staphylococcus aureus E19977 at 30 mg/l by ultrafiltration. Type of series: ADME, organism-based. The conditions noted are these: in vivo. In short, it runs like this:
as §2

A short description of series [18]: fT>MIC in Staphylococcus aureus E19977 infected NMRI mouse at 76 mg/kg administered every 2 hrs. Type of series: functional. In short, it runs like this: (§6)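 Calculated percentage of 24 h at steady state that free plasma DCX exceeds the strain MIC (microdilution, pH 7.4). Concentrations were simulated from single subcutaneous dose plasma curves in NMRI mice (S. lutea bioassay), adjusted with a square-root model of concentration-dependent free fraction from ultrafiltration. The regimen was dosed subcutaneously in mice infected intraperitoneally with 10^7.4 CFU, and peritoneal CFU were read after 24 h of therapy.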

Series [19] in a line: Half-life in NMRI mouse at 30 mg/kg, sc. Type of series: ADME, organism-based. The arrangement: dose 30 mg/kg, route subcutaneous. The settings on record: in vivo. In short, it runs like this:
as §1

Series [20] can be described thus: Ratio of fCmax in NMRI mouse at 160 mg/kg administered every 3 hrs to MIC for Staphylococcus aureus E19977. The class given is functional. In short, it runs like this:
as §5

A short description of series [21]: fT>MIC in Staphylococcus aureus E19977 infected NMRI mouse at 240 mg/kg administered every 6 hrs. The class given is functional. In short, it runs like this:
as §6

A short description of series [22]: fT>MIC in Staphylococcus aureus E19977 infected NMRI mouse at 160 mg/kg administered every 3 hrs. Type of series: functional. In short, it runs like this:
as §6

Series [23] is described as follows: Ratio of fAUC (24 hrs) in NMRI mouse at 200 mg/kg administered every 4 hrs to MIC for Staphylococcus aureus E19977. Type of series: functional. In short, it runs like this:
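Computed from modelled dosing regimens, not measured directly. Single subcutaneous doses were given to NMRI mice, and plasma was assayed by S. lutea bioassay. AUC24 came from noncompartmental analysis, with terminal exponential extrapolation to 24 h. The free fraction came from a square-root fit to ultrafiltration protein-binding data, with saturable binding included. MIC was by broth microdilution.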

Values after ≈ are worked out from the molar mass of the structure shown. Active and inactive are the calls of the source.

Regarding `Cc1onc(-c2c(Cl)cccc2Cl)c1C(=O)N[C@@H]1C(=O)N2[C@@H]1SC(C)(C)[C@@H]2C(=O)O` [DICLOXACILLIN], the area under the curve (AUC) at 24 h in [1] turned out to be 21.4 µg·h/mL. The Activity is given as 84.9% in the series listed under Mus musculus [2]; “Non-toxic” with THP-1; 0.11 mg/L in the series with Staphylococcus aureus [9]; 83.7% in the series filed under Mus musculus [10]; 91.9% in the series listed under Mus musculus [17]. The result with Staphylococcus aureus [3] and in the series on Staphylococcus aureus [14] was Active. In addition, the Cmax in series [4] is 36 µg/mL. Further, the FC in the series on Staphylococcus aureus [5], in the series with Staphylococcus aureus [8] and in the series on Staphylococcus aureus [13] was below 1 throughout. Also, the results for the fAUC/MIC in series [6] and in series [23] were 572.83 h and 616.07 h, respectively. Also, the MIC against Staphylococcus aureus [7] and in the series with Staphylococcus aureus [11] was 0.125 mg/L (≈ 0.266 µM) throughout. In the series with Staphylococcus aureus [12], this compound returned an EC50 of 0.04 mg/L (≈ 0.085 µM). The Ratio in series [15] is 136.18; in [16], 61.6; in series [20] it was 81.58. For the same compound, the “fT>MIC” value is 100% in [18], 65.28% in series [21] and 96.11% in [22]. In series [19], this compound came in with a half-life of 19 min.

What is called AUC is the area under the concentration-time curve, a measure of exposure. Read a low AUC as low exposure. By Cmax is commonly meant the highest concentration seen after dosing. As a reminder, the MIC is the lowest concentration that inhibits growth of the organism. Read a high MIC as a need for much substance. For orientation: EC50 means the concentration needed to bring the measured effect to its halfway point. A high value points to a need for much substance. Broadly, the half-life is the time needed for the level to fall by half in the phase considered. A high value points to slow loss.
